Calls of active or inactive are those of the source. The calls are words filed in the database; no cut-off is given here.
Legend:
MDA-MB-231 = assay: Antiproliferative activity against human MDA-MB-231 cells after 48 hrs by MTT assay; assay type: functional, cell-based; details: MDA-MB-231, 48 h
[1] = Antiproliferative activity against human MDA-MB-231/Gem cells after 48 hrs by MTT assay; assay type: functional, cell-based
[2] = Resistance ratio of IC50 for human MDA-MB-231/Gem cells to IC50 for human MDA-MB-231 cells; assay type: functional
Method in brief: (§1)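 Resistance ratio = IC50 in the resistant line / IC50 in the drug-sensitive parent line. Each IC50 came from MTT assays, mean of triplicate determinations.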

WI-38 = assay: Cytotoxicity against human WI38 cells after 72 hrs by MTS assay; assay type: cell-based; details: WI-38, 72 h
Method in brief: (§2)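 Non-tumour human cells were HUVEC (umbilical vein endothelial), T29 (immortalized, nontumorigenic ovarian epithelial), WI-38 (lung fibroblasts) and MCF-10A (nontumorigenic breast epithelial). Viability was read by tetrazolium assay. IC50 is the mean of triplicate determinations.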

MCF-10A = assay: Cytotoxicity against human MCF10A cells after 72 hrs by MTS assay; assay type: cell-based; method in brief: as §2
HeLa = assay: Antiproliferative activity against human HeLa cells after 48 hrs by MTT assay; assay type: functional, cell-based
Method in brief: (§3)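 Human tumour lines were HeLa (cervical), SKOV3, OVCA429, OVCA433 and A2780 (ovarian), A549 (non-small cell lung), MDA-MB-231 and MCF-7 (breast), and KB (oral epidermoid). Antiproliferation was read by MTT assay. IC50 is the mean of triplicate determinations.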

SK-OV-3 = assay: Antiproliferative activity against human SKOV3 cells after 48 hrs by MTT assay; assay type: functional, cell-based; details: SK-OV-3, 48 h; method in brief: as §3
A549 = assay: Antiproliferative activity against human A549 cells after 48 hrs by MTT assay; assay type: functional, cell-based; details: A549, 48 h; method in brief: as §3
[3] = Antiproliferative activity against human OVCA429 cells after 48 hrs by MTT assay; assay type: functional, cell-based; details: OVCA429, 48 h; method in brief: as §3
[4] = Antiproliferative activity against human OVCA433 cells after 48 hrs by MTT assay; assay type: functional, cell-based; details: OVCA433, 48 h; method in brief: as §3
A2780 [5] = assay: Antiproliferative activity against human A2780 cells after 48 hrs by MTT assay; assay type: functional, cell-based; details: A2780, 48 h; method in brief: as §3
MCF7 = assay: Antiproliferative activity against human MCF7 cells after 48 hrs by MTT assay; assay type: functional, cell-based; details: MCF7, 48 h; method in brief: as §3
KB = assay: Antiproliferative activity against human KB cells after 48 hrs by MTT assay; assay type: functional, cell-based; method in brief: as §3
MV4-11 = assay: Antiproliferative activity against human MV411 cells after 72 hrs by MTS assay; assay type: functional, cell-based; details: MV4-11, 72 h
Method in brief: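 Human myeloid leukaemia MV-4-11 cells; antiproliferation read by MTS assay. IC50 is the mean of triplicate determinations.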

MM1.S = assay: Antiproliferative activity against human MM1S cells after 72 hrs by MTS assay; assay type: functional, cell-based
[6] = Antiproliferative activity against human A2780/CDDP cells after 48 hrs by MTT assay; assay type: functional, cell-based
Method in brief: (§4)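 Drug-resistant human tumour lines were A2780/CDDP (cisplatin-resistant ovarian), MDA-MB-231/Gem (gemcitabine-resistant breast), MCF-7/ADR and KB-V. Antiproliferation was read by MTT assay. IC50 is the mean of triplicate determinations.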

NCI/ADR-RES = assay: Antiproliferative activity against human MCF7/ADR cells after 48 hrs by MTT assay; assay type: functional, cell-based; method in brief: as §4
[7] = Antiproliferative activity against human KBV cells after 48 hrs by MTT assay; assay type: functional, cell-based; method in brief: as §4
HUVEC = assay: Cytotoxicity against HUVEC after 48 hrs by MTT assay; assay type: cell-based; details: Homo sapiens; method in brief: as §2
[8] = Cytotoxicity against human T29 cells after 48 hrs by MTT assay; assay type: cell-based; details: T29, 48 h; method in brief: as §2
[9] = Drug metabolism in human A2780 cells assessed as nitric oxide release at 100 uM after 150 mins by Griess assay; assay type: ADME, cell-based; details: a2780, 2.5 h
A2780 [10] = assay: Induction of apoptosis in human A2780 cells assessed as increase in late apoptotic cells at 10 to 20 nM measured after 24 hrs by Annexin-V-FITC/propidium iodide staining based flow cytometric method; assay type: functional, cell-based
[11] = Resistance ratio of IC50 for human KBV cells to IC50 for human KB cells; assay type: functional; method in brief: as §1
[12] = Selectivity ratio of IC50 for human A2780 cells to IC50 for A2780/CDDP cells; assay type: functional
Method in brief: (§5)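 Selectivity ratio = IC50 in the drug-sensitive parent line / IC50 in its resistant subline (A2780 vs A2780/CDDP, MDA-MB-231 vs MDA-MB-231/Gem, MCF-7 vs MCF-7/ADR, KB vs KB-V). Each IC50 came from MTT assays, mean of triplicates.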

[13] = Selectivity ratio of IC50 for human MDA-MB-231 cells to IC50 for MDA-MB-231/Gem cells; assay type: functional; method in brief: as §5
[14] = Selectivity ratio of IC50 for human MCF7 cells to IC50 for MCF7/ADR cells; assay type: functional; method in brief: as §5
[15] = Selectivity ratio of IC50 for human KB cells to IC50 for KBV cells; assay type: functional; method in brief: as §5
[16] = target: Dual specificity mitogen-activated protein kinase kinase; MEK1/2 (Homo sapiens) (UniProt P36507+Q02750); assay: Inhibition of MEK (unknown origin); assay type: protein assay
Dual specificity mitogen-activated protein kinase kinase; MEK1/2 (Homo sapiens), sequence (P36507 whole entry, looked up): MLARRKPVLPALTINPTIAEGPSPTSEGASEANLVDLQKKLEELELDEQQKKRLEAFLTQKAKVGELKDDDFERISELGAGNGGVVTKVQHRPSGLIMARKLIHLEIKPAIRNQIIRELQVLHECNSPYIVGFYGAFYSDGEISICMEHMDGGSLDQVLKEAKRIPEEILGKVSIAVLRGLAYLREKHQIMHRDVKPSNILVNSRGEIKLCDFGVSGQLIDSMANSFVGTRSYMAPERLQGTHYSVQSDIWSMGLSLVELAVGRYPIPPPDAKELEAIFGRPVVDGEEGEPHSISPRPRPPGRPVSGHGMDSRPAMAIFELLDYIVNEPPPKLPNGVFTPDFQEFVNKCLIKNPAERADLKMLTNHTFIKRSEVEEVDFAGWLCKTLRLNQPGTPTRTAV
Dual specificity mitogen-activated protein kinase kinase; MEK1/2 (Homo sapiens), sequence (Q02750 whole entry, looked up): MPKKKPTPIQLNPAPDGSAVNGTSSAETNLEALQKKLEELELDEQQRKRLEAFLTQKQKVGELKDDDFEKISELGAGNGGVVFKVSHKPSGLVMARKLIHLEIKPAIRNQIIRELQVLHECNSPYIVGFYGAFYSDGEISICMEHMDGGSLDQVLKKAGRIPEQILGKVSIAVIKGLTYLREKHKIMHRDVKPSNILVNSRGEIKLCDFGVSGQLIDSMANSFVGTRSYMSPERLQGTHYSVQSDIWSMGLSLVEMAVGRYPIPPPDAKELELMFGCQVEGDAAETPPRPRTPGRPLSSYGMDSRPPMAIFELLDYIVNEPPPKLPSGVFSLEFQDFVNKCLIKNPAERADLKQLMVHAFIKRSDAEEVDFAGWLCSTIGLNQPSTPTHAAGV

Row | SMILES | IC50 (MDA-MB-231) [nM] | IC50 [1] [nM] | IC50 (WI-38) [nM] | IC50 (MCF-10A) [nM] | IC50 (HeLa) [nM] | IC50 (SK-OV-3) [nM] | IC50 (A549) [nM] | IC50 [3] [nM] | IC50 [4] [nM] | IC50 (A2780 [5]) [nM] | IC50 (MCF7) [nM] | IC50 (KB) [nM] | IC50 (MV4-11) [nM] | IC50 (MM1.S) [nM] | IC50 [6] [nM] | IC50 (NCI/ADR-RES) [nM] | IC50 [7] [nM] | IC50 (HUVEC) [nM] | IC50 [8] [nM] | Drug metabolism [9] | other results
1 | Nc1ccn([C@@H]2O[C@H](CO)[C@@H](O)C2(F)F)c(=O)n1 [GEMCITABINE] | 36.4 | > 50000 |  |  |  |  |  |  |  |  |  |  |  |  |  |  |  |  |  |  | Ratio IC50 [2]: >1373
2 | Cc1cc(=O)oc2cc(OCCOc3no[n+]([O-])c3S(=O)(=O)c3ccccc3)ccc12 |  |  | 90 | 660 | 62.2 | 47.3 | 45.8 | 41.1 | 131 | 20.9 | 445 | 127 | 28.3 | 21 | 85.7 | 157 | 24.9 | 130 | 1800 | Metabolite_Detected | Activity (A2780 [10]): Active
3 | Nc1cccc2c1CN(C1CCC(=O)NC1=O)C2=O (stereo unspecified) [LENALIDOMIDE] |  |  | > 20000 | > 20000 |  |  |  |  |  |  |  |  | > 20000 |  |  |  |  |  |  |  | 
4 | CC[C@]1(O)C[C@H]2CN(CCc3c([nH]c4ccccc34)[C@@](C(=O)OC)(c3cc4c(cc3OC)N(C=O)[C@H]3[C@@](O)(C(=O)OC)[C@H](OC(C)=O)[C@]5(CC)C=CCN6CC[C@]43[C@@H]65)C2)C1 [VINCRISTINE] |  |  |  |  |  |  |  |  |  |  |  | 0.65 |  |  |  |  | 417 |  |  |  | Ratio IC50 [11]: 646
5 | Cc1c(Cc2ccccc2)c(=O)oc2cc(OCCOc3no[n+]([O-])c3S(=O)(=O)c3ccccc3)ccc12 | 6 | 25.2 | > 20000 | > 20000 | 22.9 | 17.3 | 2 | 1.7 | 1.1 | 12.7 | 2350 | 4540 | 24.5 | 12 | 94 | 16.3 | 16 | 440 | > 5000 | Metabolite_Detected | Ratio IC50 [12]: 0.1; Ratio IC50 [13]: 0.2; Ratio IC50 [14]: 144.2; Ratio IC50 [15]: 283.9; inhibition [16]: inactive
6 | Cc1ccc(NC(=O)NCc2ccc3c(c2)CN(C2CCC(=O)NC2=O)C3=O)cc1Cl (stereo unspecified) |  |  | > 20000 | 5 |  |  |  |  |  |  |  |  | 0.3 |  |  |  |  |  |  |  | 

Reference: ChEMBL document CHEMBL4145601, “Novel Nitric Oxide Donors of Phenylsulfonylfuroxan and 3-Benzyl Coumarin Derivatives as Potent Antitumor Agents” (ACS Med Chem Lett, 2018)
